Our source for the Activity values is ChEMBL document CHEMBL1159317, “Flavonoids from Ulex airensis and Ulex europaeus ssp. europaeus” (J Nat Prod, 2002).

Calls of active or inactive are those of the source. The calls are words filed in the database; no cut-off is given here.

Assay [1] concerns Cladosporium cucumerinum. The experiment in a line: Antifungal activity against Cladosporium cucumerinum CCMI 206 at 100 ug by bioautographic TLC bioassay. The assay is classed as functional, organism-based. The method, boiled down:
(§1)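 Bioautography on developed TLC plates against the fungus C. cucumerinum strain CCMI 206, obtained from the CCMI culture collection. Procedure followed Homans and Fuchs.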

The subject of assay [2] is Cladosporium cucumerinum. Nature of the assay: Induction of growth of Cladosporium cucumerinum CCMI 206 at 100 ug by bioautographic TLC bioassay. In kind it is functional, organism-based. In a few lines:
as §1

In the case of `CC1(C)C=Cc2c(cc3occ(-c4ccc(O)cc4)c(=O)c3c2O)O1`, the outcome in assay [1] was inactive. For `CC(C)=CCc1cc(-c2coc3cc(O)c(CC=C(C)C)c(O)c3c2=O)ccc1O`, the outcome in assay [1] was inactive.

As for `COc1cc2c(cc1OC)[C@@H]1Oc3cc4c(cc3[C@@H]1CO2)OCO4`, the result in assay [1] was Active.

Regarding `COc1cc(O)c2c(=O)c(-c3ccc(O)c(CC=C(C)C)c3)coc2c1CC=C(C)C`, in assay [1], the outcome was Active. In the case of `CC1(C)C=Cc2c(ccc(-c3coc4cc(O)cc(O)c4c3=O)c2O)O1`, the result in assay [1] was Active. Still for that read-out and setting: as for `COc1cc2c(cc1C1COc3cc(O)ccc3C1=O)OCO2` (configuration not stated), the entry is “Active”; as for `CC1(C)C=Cc2cc(-c3coc4cc5c(c(O)c4c3=O)CC(C(C)(C)O)O5)ccc2O1` (configuration not stated), “inactive”. In the case of `COc1c(O)cc2c(c1OC)OC[C@H]1c3cc4c(cc3O[C@@H]21)OCO4`, in assay [2], the outcome was Active. Consider `CC1(C)C=Cc2c(cc(O)c3c(=O)cc(-c4ccc(O)cc4)oc23)O1`, for which the outcome in assay [1] was inactive. For `CC1(C)C=Cc2cc(-c3coc4cc5oc(C(C)(C)O)cc5c(O)c4c3=O)ccc2O1`, in assay [1], the outcome was inactive. As to `COc1cc2c(cc1O)[C@@H]1Oc3cc4c(cc3[C@@H]1CO2)OCO4`, the outcome in assay [2] was Active. For `CC(C)=CCc1c(O)cc2occ(-c3ccc4c(c3)C=CC(C)(C)O4)c(=O)c2c1O`, the result in assay [1] was inactive.
